pIC50: −log10 of the molar value.
Experiments:
[1] = biological target: Glycogen synthase kinase-3 beta (Homo sapiens) (UniProt P49841); test: Inhibition of GSK3b (unknown origin) at 500 nM relative to control
4T1 [2] = test: Antitumor activity against mouse 4T1 cells allografted in Balb/C mouse assessed as tumor growth inhibition at 15 mg/kg, iv administered every 3 days for 21 days measured 2 times for every week during dosing relative to control; type: functional; conditions: 4T1, iv, read-out: TGI
[3] = biological target: Tyrosine-protein kinase JAK3 (Homo sapiens) (UniProt P52333); test: Inhibition of JAK3 (unknown origin) at 500 nM relative to control
[4] = Plasma concentration in BALB/c mouse at 2.5 mg/kg, iv at 0.5 hrs by LC/MS-MS analysis; type: ADME, organism-based
T47D = test: Antiproliferative activity against human T47D cells after 72 hrs by SRB assay
[5] = biological target: Dual specificity tyrosine-phosphorylation-regulated kinase 1A (Homo sapiens) (UniProt Q13627); conditions: at 100 nM
[6] = biological target: Protein-tyrosine kinase 6 (Homo sapiens) (UniProt Q13882); test: Inhibition of BRK (unknown origin) at 500 nM relative to control
[7] = biological target: Inhibitor of nuclear factor kappa-B kinase subunit beta (Homo sapiens) (UniProt O14920); test: Inhibition of IKKbeta (unknown origin) at 500 nM relative to control
[8] = biological target: Vascular endothelial growth factor receptor 1 (Homo sapiens) (UniProt P17948); test: Inhibition of VEGFR1 (unknown origin) at 500 nM relative to control
[9] = Plasma concentration in BALB/c mouse at 2.5 mg/kg, iv at 1 hr by LC/MS-MS analysis; type: ADME, organism-based
[10] = biological target: Glycogen synthase kinase-3 beta (Homo sapiens) (UniProt P49841); test: Inhibition of GSK3b (unknown origin) at 100 nM relative to control
[11] = biological target: Serine/threonine-protein kinase Nek6 (Homo sapiens) (UniProt Q9HC98); test: Inhibition of NEK6 (unknown origin) at 100 nM relative to control
BT-549 = test: Antiproliferative activity against human BT549 cells
[12] = biological target: Aurora kinase A (Homo sapiens) (UniProt O14965); test: Inhibition of aurora A (unknown origin) at 100 nM relative to control
[13] = Plasma concentration in BALB/c mouse at 2.5 mg/kg, iv at 0.25 hrs by LC/MS-MS analysis; type: ADME, organism-based
MDA-MB-231 = test: Antiproliferative activity against human MDA-MB-231 cells
[14] = biological target: Serine/threonine-protein kinase 26 (Homo sapiens) (UniProt Q9P289); test: Inhibition of MST4 (unknown origin) at 500 nM relative to control
[15] = biological target: Ribosomal protein S6 kinase beta-1 (Homo sapiens) (UniProt P23443); test: Inhibition of S6K1 (unknown origin) at 100 nM relative to control
[16] = Antiproliferative activity against HEK cells; conditions: Homo sapiens, HEK293
[17] = Plasma concentration in BALB/c mouse at 2.5 mg/kg, iv at […] by LC/MS-MS analysis; type: ADME, organism-based
[18] = biological target: Serine/threonine-protein kinase PLK1 (Homo sapiens) (UniProt P53350); test: Inhibition of PLK1 (unknown origin) at 500 nM relative to control
[19] = biological target: Tyrosine-protein kinase CSK (Homo sapiens) (UniProt P41240); test: Inhibition of CSK (unknown origin) at 500 nM relative to control
[20] = biological target: Insulin receptor-related protein (Homo sapiens) (UniProt P14616); test: Inhibition of IRR (unknown origin) at 100 nM relative to control
SH-SY5Y = test: Antiproliferative activity against human SH-SY5Y cells after 24 hrs by MTT assay; type: functional, cell-based
[21] = biological target: Tyrosine-protein kinase JAK3 (Homo sapiens) (UniProt P52333); test: Inhibition of JAK3 (unknown origin) at 100 nM relative to control
[22] = biological target: Insulin receptor-related protein (Homo sapiens) (UniProt P14616); test: Inhibition of IRR (unknown origin) at 500 nM relative to control
HCT-116 = test: Antiproliferative activity against human HCT116 cells after 72 hrs by SRB assay; conditions: HCT-116, 72 h
4T1 [23] = test: Antiproliferative activity against mouse 4T1 cells after 24 hrs by MTT assay; conditions: 4T1, 24 h
[24] = biological target: Mitogen-activated protein kinase 10 (Homo sapiens) (UniProt P53779); test: Inhibition of JNK3 (unknown origin) at 500 nM relative to control
[25] = biological target: Phosphatidylinositol 4,5-bisphosphate 3-kinase catalytic subunit alpha isoform (Homo sapiens) (UniProt P42336); test: Inhibition of PI3Kalpha (unknown origin) at 100 nM relative to control
[26] = biological target: Inhibitor of nuclear factor kappa-B kinase subunit beta (Homo sapiens) (UniProt O14920); test: Inhibition of IKKbeta (unknown origin) at 100 nM relative to control
[27] = biological target: Aurora kinase A (Homo sapiens) (UniProt O14965); test: Inhibition of aurora A (unknown origin) at 500 nM relative to control
[28] = biological target: Protein-tyrosine kinase 6 (Homo sapiens) (UniProt Q13882); test: Inhibition of BRK (unknown origin) at 100 nM relative to control
[29] = biological target: Tyrosine-protein kinase CSK (Homo sapiens) (UniProt P41240); test: Inhibition of CSK (unknown origin) at 100 nM relative to control
[30] = biological target: Serine/threonine-protein kinase Sgk1 (Homo sapiens) (UniProt O00141); test: Inhibition of SGK (unknown origin) at 100 nM relative to control
MCF7 = test: Antiproliferative activity against human MCF7 cells
[31] = biological target: Dual specificity tyrosine-phosphorylation-regulated kinase 1A (Homo sapiens) (UniProt Q13627); conditions: at 500 nM
[32] = biological target: Tyrosine-protein kinase Lck (Homo sapiens) (UniProt P06239); test: Inhibition of LCK (unknown origin) at 500 nM relative to control
[33] = biological target: Serine/threonine-protein kinase Nek6 (Homo sapiens) (UniProt Q9HC98); test: Inhibition of NEK6 (unknown origin) at 500 nM relative to control
[34] = biological target: Serine/threonine-protein kinase 26 (Homo sapiens) (UniProt Q9P289); test: Inhibition of MST4 (unknown origin) at 100 nM relative to control
[35] = biological target: Tyrosine-protein kinase Lck (Homo sapiens) (UniProt P06239); test: Inhibition of LCK (unknown origin) at 100 nM relative to control
[36] = biological target: Serine/threonine-protein kinase Chk1 (Homo sapiens) (UniProt O14757); test: Inhibition of CHK1 (unknown origin) at 500 nM relative to control
[37] = Selectivity ratio of IC50 for HEK cells to IC50 for human MCF7 cells
MDA-MB-468 = test: Antiproliferative activity against human MDA-MB-468 cells
[38] = biological target: Ribosomal protein S6 kinase beta-1 (Homo sapiens) (UniProt P23443); test: Inhibition of S6K1 (unknown origin) at 500 nM relative to control
[39] = biological target: Mitogen-activated protein kinase 10 (Homo sapiens) (UniProt P53779); test: Inhibition of JNK3 (unknown origin) at 100 nM relative to control
[40] = biological target: Serine/threonine-protein kinase Chk1 (Homo sapiens) (UniProt O14757); test: Inhibition of CHK1 (unknown origin) at 100 nM relative to control
[41] = biological target: Phosphatidylinositol 4,5-bisphosphate 3-kinase catalytic subunit alpha isoform (Homo sapiens) (UniProt P42336); test: Inhibition of PI3Kalpha (unknown origin) at 500 nM relative to control
[42] = biological target: Serine/threonine-protein kinase PLK1 (Homo sapiens) (UniProt P53350); test: Inhibition of PLK1 (unknown origin) at 100 nM relative to control
[43] = biological target: Vascular endothelial growth factor receptor 1 (Homo sapiens) (UniProt P17948); test: Inhibition of VEGFR1 (unknown origin) at 100 nM relative to control
[44] = biological target: Serine/threonine-protein kinase Sgk1 (Homo sapiens) (UniProt O00141); test: Inhibition of SGK (unknown origin) at 500 nM relative to control
4T1 [45] = test: Antitumor activity against mouse 4T1 cells allografted in Balb/C mouse assessed as tumor growth inhibition at 5 mg/kg, iv administered every 3 days for 21 days measured 2 times for every week during dosing relative to control; type: functional; conditions: 4T1, iv, read-out: TGI
Outline: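 4T1 cells were grown in RPMI-1640 with 10% FBS, pyruvate and NEAA at 37 °C and 5% CO2. Female Balb/C mice received 1×10^6 cells into the second mammary fat pad. At about 100 mm3, mice were grouped five per group and dosed by tail vein in 200 µL (PBS diluent) every three days for 21 days. Tumor volume (L×B²/2, caliper) and body weight were taken twice weekly. The experiment was repeated twice.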

Mus musculus [46] = test: Toxicity in Balb/C mouse allografted with mouse 4T1 cells assessed as mortality at 5 mg/kg, iv administered every 3 days for 21 days; type: organism-based; conditions: in vivo
Mus musculus [47] = test: Toxicity in Balb/C mouse allografted with mouse 4T1 cells assessed as body weight loss at 5 mg/kg, iv administered every 3 days for 21 days measured 2 times for every week during dosing; type: organism-based; conditions: in vivo
Outline: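 Female Balb/c mice received 1×10^6 4T1 cells into the second mammary fat pad. At about 100 mm3 tumor volume they were split into groups of five. Doses were given iv by tail vein in 200 µL every three days for 21 days, with a PBS diluent control. Body weight and tumor size were measured twice weekly, and the experiment was repeated twice.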

Sequence of Protein-tyrosine kinase 6 (Homo sapiens) (Q13882 whole entry, looked up): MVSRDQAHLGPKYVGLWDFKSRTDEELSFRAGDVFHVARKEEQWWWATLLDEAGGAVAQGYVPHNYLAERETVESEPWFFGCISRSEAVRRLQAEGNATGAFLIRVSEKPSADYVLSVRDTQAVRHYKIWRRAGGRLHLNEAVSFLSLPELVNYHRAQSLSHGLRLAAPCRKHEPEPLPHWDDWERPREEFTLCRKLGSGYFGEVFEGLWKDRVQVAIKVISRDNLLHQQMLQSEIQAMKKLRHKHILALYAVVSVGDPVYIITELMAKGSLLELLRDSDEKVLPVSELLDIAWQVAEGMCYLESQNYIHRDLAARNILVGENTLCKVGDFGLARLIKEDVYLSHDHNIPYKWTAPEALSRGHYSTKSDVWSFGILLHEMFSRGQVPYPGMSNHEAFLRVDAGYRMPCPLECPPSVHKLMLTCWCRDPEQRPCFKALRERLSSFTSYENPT
Sequence of Mitogen-activated protein kinase 10 (Homo sapiens) (P53779 whole entry, canonical isoform): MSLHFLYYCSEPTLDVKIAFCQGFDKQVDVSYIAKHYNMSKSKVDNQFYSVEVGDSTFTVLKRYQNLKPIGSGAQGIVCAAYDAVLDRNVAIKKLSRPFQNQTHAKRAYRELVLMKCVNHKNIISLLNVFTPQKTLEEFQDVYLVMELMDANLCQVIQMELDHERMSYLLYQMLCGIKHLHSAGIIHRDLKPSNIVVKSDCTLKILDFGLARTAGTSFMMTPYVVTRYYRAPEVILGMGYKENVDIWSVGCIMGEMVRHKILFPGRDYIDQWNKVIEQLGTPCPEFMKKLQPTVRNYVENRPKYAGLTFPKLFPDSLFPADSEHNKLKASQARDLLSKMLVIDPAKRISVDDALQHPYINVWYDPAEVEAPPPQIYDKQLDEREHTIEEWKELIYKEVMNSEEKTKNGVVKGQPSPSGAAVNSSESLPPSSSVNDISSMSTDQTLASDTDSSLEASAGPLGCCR
Sequence of Serine/threonine-protein kinase Sgk1 (Homo sapiens) (O00141 whole entry): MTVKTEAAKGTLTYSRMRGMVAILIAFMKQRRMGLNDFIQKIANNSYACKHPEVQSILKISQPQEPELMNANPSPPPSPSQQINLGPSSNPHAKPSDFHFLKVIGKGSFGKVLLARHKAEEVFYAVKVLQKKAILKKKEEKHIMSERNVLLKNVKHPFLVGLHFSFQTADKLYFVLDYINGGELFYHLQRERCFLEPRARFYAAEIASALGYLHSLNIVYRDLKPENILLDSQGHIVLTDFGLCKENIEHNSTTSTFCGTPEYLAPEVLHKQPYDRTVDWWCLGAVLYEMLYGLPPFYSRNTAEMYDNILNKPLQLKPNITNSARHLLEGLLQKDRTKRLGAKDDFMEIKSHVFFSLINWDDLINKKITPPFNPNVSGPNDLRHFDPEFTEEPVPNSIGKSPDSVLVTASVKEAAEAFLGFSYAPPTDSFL
Sequence of Glycogen synthase kinase-3 beta (Homo sapiens) (P49841 whole entry, looked up): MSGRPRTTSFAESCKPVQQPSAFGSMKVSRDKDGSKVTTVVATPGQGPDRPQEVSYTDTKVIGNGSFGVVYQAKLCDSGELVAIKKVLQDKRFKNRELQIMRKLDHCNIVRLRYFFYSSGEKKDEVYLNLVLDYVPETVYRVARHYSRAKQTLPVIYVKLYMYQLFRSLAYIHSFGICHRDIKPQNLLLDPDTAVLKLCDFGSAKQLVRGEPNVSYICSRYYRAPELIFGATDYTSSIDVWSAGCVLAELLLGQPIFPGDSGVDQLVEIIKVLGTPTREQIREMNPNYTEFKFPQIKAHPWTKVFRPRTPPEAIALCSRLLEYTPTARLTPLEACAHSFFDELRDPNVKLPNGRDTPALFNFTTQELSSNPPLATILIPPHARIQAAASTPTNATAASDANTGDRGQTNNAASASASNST
Sequence of Tyrosine-protein kinase Lck (Homo sapiens) (P06239 2-509 limits assumed): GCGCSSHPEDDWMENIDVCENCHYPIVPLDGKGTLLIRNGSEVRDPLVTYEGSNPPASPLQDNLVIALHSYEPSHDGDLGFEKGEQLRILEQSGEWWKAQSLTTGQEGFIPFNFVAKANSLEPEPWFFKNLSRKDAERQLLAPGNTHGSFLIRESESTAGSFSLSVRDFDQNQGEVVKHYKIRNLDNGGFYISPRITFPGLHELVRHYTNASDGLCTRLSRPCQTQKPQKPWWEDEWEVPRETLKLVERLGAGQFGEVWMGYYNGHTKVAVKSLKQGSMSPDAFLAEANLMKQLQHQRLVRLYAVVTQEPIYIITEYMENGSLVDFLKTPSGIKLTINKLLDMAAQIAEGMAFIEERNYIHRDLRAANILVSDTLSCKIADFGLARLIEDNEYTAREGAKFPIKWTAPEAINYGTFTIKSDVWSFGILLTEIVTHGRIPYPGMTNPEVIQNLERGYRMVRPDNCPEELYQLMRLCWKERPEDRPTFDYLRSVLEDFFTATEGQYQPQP
Sequence of Tyrosine-protein kinase CSK (Homo sapiens) (P41240 2-450 limits assumed): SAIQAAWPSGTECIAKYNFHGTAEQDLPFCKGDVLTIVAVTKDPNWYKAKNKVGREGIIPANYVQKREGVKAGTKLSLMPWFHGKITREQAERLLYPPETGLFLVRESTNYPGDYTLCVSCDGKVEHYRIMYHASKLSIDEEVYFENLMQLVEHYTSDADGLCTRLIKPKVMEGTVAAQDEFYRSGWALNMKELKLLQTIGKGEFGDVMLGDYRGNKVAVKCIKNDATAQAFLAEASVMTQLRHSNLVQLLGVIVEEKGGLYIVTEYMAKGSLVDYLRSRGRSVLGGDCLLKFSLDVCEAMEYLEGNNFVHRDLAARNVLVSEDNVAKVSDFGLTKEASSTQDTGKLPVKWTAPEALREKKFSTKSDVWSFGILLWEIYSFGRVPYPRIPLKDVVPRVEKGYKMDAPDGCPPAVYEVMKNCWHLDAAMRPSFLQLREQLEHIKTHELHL
Sequence of Ribosomal protein S6 kinase beta-1 (Homo sapiens) (P23443 whole entry, looked up): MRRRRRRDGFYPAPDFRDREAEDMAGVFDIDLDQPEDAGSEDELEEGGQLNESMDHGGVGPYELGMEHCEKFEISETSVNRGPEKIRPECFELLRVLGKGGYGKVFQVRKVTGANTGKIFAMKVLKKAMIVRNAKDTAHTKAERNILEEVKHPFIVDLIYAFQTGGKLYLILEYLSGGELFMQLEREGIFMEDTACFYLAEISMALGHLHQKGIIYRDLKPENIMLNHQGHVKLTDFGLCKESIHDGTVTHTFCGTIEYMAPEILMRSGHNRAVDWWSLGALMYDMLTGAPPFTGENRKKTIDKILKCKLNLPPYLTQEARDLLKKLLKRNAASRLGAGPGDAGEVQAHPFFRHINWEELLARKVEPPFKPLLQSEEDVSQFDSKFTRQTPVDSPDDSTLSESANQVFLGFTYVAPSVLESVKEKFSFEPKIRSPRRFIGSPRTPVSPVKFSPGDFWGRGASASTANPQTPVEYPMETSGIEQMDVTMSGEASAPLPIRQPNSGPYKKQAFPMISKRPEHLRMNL
Sequence of Tyrosine-protein kinase JAK3 (Homo sapiens) (P52333 whole entry): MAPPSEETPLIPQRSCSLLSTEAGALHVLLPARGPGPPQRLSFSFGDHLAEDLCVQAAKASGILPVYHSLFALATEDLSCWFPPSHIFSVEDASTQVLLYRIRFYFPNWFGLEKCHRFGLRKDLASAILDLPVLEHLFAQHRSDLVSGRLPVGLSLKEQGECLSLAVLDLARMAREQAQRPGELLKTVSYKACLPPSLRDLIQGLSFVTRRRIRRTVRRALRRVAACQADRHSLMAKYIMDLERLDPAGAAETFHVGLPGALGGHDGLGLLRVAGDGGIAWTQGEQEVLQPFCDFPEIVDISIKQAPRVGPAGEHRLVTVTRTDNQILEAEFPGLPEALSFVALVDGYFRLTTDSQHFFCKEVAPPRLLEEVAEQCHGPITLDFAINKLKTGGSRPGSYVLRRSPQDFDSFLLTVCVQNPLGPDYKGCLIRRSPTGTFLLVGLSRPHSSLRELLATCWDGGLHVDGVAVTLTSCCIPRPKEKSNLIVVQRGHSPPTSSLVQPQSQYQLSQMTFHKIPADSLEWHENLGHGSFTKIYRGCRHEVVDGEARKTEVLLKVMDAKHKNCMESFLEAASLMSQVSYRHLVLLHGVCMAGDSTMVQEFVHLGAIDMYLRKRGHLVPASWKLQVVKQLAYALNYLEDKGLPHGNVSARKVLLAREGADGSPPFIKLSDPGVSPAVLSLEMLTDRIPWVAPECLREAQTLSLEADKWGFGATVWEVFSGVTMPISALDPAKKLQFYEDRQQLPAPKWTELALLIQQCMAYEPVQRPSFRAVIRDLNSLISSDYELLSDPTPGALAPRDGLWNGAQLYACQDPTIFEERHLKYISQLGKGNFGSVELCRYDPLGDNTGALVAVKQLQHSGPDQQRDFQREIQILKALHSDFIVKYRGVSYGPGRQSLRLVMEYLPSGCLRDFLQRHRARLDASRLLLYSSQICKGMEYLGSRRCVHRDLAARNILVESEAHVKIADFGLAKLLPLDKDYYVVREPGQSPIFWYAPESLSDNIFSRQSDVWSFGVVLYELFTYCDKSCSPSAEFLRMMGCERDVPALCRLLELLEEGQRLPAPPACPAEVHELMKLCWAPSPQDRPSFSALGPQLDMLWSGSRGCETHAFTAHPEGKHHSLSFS
Sequence of Serine/threonine-protein kinase Nek6 (Homo sapiens) (Q9HC98 whole entry): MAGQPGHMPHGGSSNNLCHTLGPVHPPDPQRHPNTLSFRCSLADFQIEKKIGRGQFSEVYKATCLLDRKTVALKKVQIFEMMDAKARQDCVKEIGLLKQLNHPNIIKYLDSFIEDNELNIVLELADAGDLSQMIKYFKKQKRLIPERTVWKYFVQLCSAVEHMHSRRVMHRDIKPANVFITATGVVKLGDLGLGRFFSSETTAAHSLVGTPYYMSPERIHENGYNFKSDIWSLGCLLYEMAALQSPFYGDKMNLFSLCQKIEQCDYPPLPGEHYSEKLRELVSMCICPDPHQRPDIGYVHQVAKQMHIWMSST

## COc1ccnc2[nH]cc(-c3ccnc(N)n3)c12 [MERIOLIN 3]
[1]
  inhibition: 13.7%
4T1 [2]
  inhibition in vivo at 15 mg/kg: 95%
[3]
  inhibition: 14.6%
[4]
  concentration at 0.5 h: 54.9 ng/mL
T47D
  pIC50: 6.70
[5]
  inhibition: 96%
[6]
  inhibition: 9.5%
[7]
  inhibition: 43.8%
[8]
  inhibition: 3.1%
[9]
  concentration at 1 h: 35.3 ng/mL
[10]
  inhibition: 13.4%
[11]
  inhibition: 4.1%
BT-549
  pIC50: 6.89
[12]
  inhibition: 10.6%
[13]
  concentration at 0.25 h: 141 ng/mL
MDA-MB-231
  pIC50: 6.70
[14]
  inhibition: 11.4%
[15]
  inhibition: 84.5%
[16]
  pIC50: 6.73
[17]
  concentration at […]: 313 ng/mL
[18]
  inhibition: 14.6%
[19]
  inhibition: -4.6%
[20]
  inhibition: 6.9%
SH-SY5Y
  pIC50: 6.92
[21]
  inhibition: 31.9%
[22]
  inhibition: -4.6%
HCT-116
  pIC50: 7.00
4T1 [23]
  pIC50: 6.19
[24]
  inhibition: -2.6%
[25]
  inhibition: 11.5%
[26]
  inhibition: 37.2%
[27]
  inhibition: 9.5%
[28]
  inhibition: 10.6%
[29]
  inhibition: 6.9%
[30]
  inhibition: 29.3%
MCF7
  pIC50: 6.70
[31]
  inhibition: 98.3%
[32]
  inhibition: 8.3%
[33]
  inhibition: 20.1%
[34]
  inhibition: 6.7%
[35]
  inhibition: 7.3%
[36]
  inhibition: 13.7%
[37]
  Ratio IC50: 0.94
MDA-MB-468
  pIC50: 6.80
[38]
  inhibition: 91.7%
[39]
  inhibition: -7.9%
[40]
  inhibition: 13.4%
[41]
  inhibition: 21.1%
[42]
  inhibition: -1.7%
[43]
  inhibition: 0.9%
[44]
  inhibition: 38.1%

## COc1cccc2c1C(=O)c1c(O)c3c(c(O)c1C2=O)C[C@@](O)(C(=O)CO)C[C@@H]3O[C@H]1C[C@H](N)[C@H](O)[C@H](C)O1 [DOXORUBICIN]
4T1 [45]
  inhibition in vivo at 5 mg/kg: 97.3%
Mus musculus [46]
  Activity: Non-Toxic
Mus musculus [47]
  Activity: Toxic
